Measurements published in ChEMBL document CHEMBL1123778, “Synthesis and 5-lipoxygenase inhibitory activity of 5-hydroperoxy-6,8,11,14-eicosatetraenoic acid analogues” (J Med Chem, 1987).

Each compound was assayed against T1, Polyunsaturated fatty acid 5-lipoxygenase (Rattus norvegicus, UniProt P12527) (assay: In vitro inhibitory activity against 5-lipoxygenase from rat basophilic leukemia cells.).
T1 sequence (P12527 whole entry): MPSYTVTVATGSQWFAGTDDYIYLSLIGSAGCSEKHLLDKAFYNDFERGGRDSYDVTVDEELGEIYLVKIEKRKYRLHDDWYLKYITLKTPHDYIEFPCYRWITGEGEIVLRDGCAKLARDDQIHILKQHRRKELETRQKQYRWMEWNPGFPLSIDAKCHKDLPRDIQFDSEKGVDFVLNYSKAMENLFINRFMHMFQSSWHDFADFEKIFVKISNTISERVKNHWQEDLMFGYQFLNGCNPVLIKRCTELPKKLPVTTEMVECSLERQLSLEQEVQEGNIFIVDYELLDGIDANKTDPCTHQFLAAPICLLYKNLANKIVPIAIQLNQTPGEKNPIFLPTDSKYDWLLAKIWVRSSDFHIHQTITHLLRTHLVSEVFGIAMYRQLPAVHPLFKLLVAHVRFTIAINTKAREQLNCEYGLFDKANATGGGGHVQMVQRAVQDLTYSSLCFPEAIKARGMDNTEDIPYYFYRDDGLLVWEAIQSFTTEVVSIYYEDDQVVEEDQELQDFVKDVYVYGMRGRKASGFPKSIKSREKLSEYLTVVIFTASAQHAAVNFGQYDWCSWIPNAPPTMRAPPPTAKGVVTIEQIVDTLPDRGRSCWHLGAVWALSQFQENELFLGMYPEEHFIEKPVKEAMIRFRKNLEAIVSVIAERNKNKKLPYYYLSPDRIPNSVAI
Work on `CCCCC/C=C\C/C=C\C/C=C\C=C\C1CCCC(=O)N1` (centres undefined) yielded an IC50 of 10 µM. For `CCCCC/C=C\C/C=C\C/C=C\C=C\C1CC(=O)CC(CC(=O)O)C1` (centres undefined), the IC50 was 59 µM. `CCCCC/C=C\C/C=C\C/C=C\C=C\C(CCCC(=O)O)CC(=O)NO` (centres undefined) gave an IC50 of 0.19 µM. Compound `CCCCC/C=C\C/C=C\C\C=C/C=C/C(CCCC(=O)O)=N/N=C(/N)S` has an IC50 of 7.9 µM. In the case of `CCCCC/C=C\C/C=C\C\C=C/C=C/C(CCCC(=O)O)=N/O`, the IC50 is reported as 11 µM. Work on `CCCCC/C=C\C/C=C\C/C=C\C=C\C(CS)CCCC(=O)O` (centres undefined) yielded an IC50 of 11 µM. `CCCCC/C=C\C/C=C\C/C=C\C=C\C(=O)CCCC(=O)O` [5-OXO-ETE] showed an IC50 of 18 µM. `CCCCC/C=C\C/C=C\C/C=C\C=C\C(CCO)CCCC(=O)O` (centres undefined) was tested, and the IC50 was 22 µM. Compound `CCCCC/C=C\C/C=C\C/C=C\C/C=C\CCCC(=O)NO` has an IC50 of 2.2 µM. Work on `CCCCC/C=C\C/C=C\C/C=C\C=C\C(CCCO)CCCC(=O)O` (centres undefined) yielded an IC50 of 97 µM. In the case of `CCCCC/C=C\C/C=C\C/C=C\C=C\C(CO)CCCC(=O)O` (centres undefined), the IC50 is reported as 29 µM. `CCCCC/C=C\C/C=C\C/C=C\C=C\C(S)CCCC(=O)O` (centres undefined) showed an IC50 of 7.6 µM. In the case of `CCCCC/C=C\C/C=C\C/C=C\C=C\C(N)CCCC(=O)O` (centres undefined), the IC50 is reported as 25 µM. `CCCCC/C=C\C/C=C\C/C=C\C=C\C(CCCC(=O)O)CC(=O)O` (centres undefined) gave an IC50 of 96 µM. `CCCCC/C=C\C/C=C\C/C=C\C=C\C(CCCC(=O)O)NO` (centres undefined) was tested, and the IC50 was 21 µM. `CCCCC/C=C\C/C=C\C/C=C\C=C\C(O)CCCC(=O)NO` (centres undefined) was tested, and the IC50 was 2.1 µM. With `CCCCC/C=C\C/C=C\C/C=C\C=C\C1CCCC(=O)O1` (centres undefined) the IC50 was 27 µM. For `CCCCC/C=C\C/C=C\C/C=C\C=C\C(CCCC(=O)O)CCC(=O)NO` (centres undefined), the IC50 was 2.8 µM. With `CCCCC/C=C\C/C=C\C/C=C\C=C\C(CCCS)CCCC(=O)O` (centres undefined) the IC50 was 36 µM. `CCCCC/C=C\C/C=C\C/C=C\C=C\C(CCCC(=O)O)C(=O)NO` (centres undefined) gave an IC50 of 1.4 µM. In the case of `CCCCC/C=C\C/C=C\C\C=C/C=C/C(CCCC(=O)O)=N/NC(N)=O`, the IC50 is reported as 7 µM. In the case of `CCCCC/C=C\C/C=C\C/C=C\C=C\C(CCCC(=O)O)OC(C)=O` (centres undefined), the IC50 is reported as 68 µM. `CCCCC/C=C\C/C=C\C/C=C\C=C\C(CCS)CCCC(=O)O` (centres undefined) was tested, and the IC50 was 25 µM.

What follows are compounds tested against T2, Polyunsaturated fatty acid 5-lipoxygenase (Rattus norvegicus) (UniProt P12527) (assay: In vitro inhibitory activity against 5-Lipoxygenase from rat basophilic leukemia cells at 30 uM concentration).
T2 sequence (whole entry): T1 sequence (P12527 whole entry)
In short: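 20000g supernatant of homogenized RBL-1 cells (7.5×10^6 cell equivalents/mL) preincubated 20 min at 37 °C with inhibitor or vehicle (2% Me₂SO) in pH 6.8 BES/PIPES buffer with EDTA, NaCl, 0.7 mM CaCl₂. Reaction started with 66 μM [¹⁴C]arachidonic acid. [¹⁴C]-5-HETE counted by liquid scintillation, corrected for [³H]-5-HETE recovery. Inhibition = % reduction vs control.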
Compound `CCCCC/C=C\C/C=C\C/C=C\C=C\C1CCCC(=O)C1` (centres undefined) has an inhibition of 27%.
